Measurements published in ChEMBL document CHEMBL1135657, “Novel dual inhibitors of AChE and MAO derived from hydroxy aminoindan and phenethylamine as potential treatment for Alzheimer's disease” (J Med Chem, 2002).

Assays:
Acetylcholinesterase [1] = biological target: T1, Acetylcholinesterase (Homo sapiens, UniProt P22303); experiment: In vitro inhibitory concentration against purified Acetylcholinesterase of human erythrocytes; value ranges from 7.3-50.4
[2] = biological target: T2, Amine oxidase [flavin-containing] B (Rattus norvegicus, UniProt P19643); experiment: In vitro inhibitory concentration against Monoamine oxidase B of rat brain homogenates; value ranges from 0.4-1.3; format: tissue-based
T2 sequence (P19643 whole entry): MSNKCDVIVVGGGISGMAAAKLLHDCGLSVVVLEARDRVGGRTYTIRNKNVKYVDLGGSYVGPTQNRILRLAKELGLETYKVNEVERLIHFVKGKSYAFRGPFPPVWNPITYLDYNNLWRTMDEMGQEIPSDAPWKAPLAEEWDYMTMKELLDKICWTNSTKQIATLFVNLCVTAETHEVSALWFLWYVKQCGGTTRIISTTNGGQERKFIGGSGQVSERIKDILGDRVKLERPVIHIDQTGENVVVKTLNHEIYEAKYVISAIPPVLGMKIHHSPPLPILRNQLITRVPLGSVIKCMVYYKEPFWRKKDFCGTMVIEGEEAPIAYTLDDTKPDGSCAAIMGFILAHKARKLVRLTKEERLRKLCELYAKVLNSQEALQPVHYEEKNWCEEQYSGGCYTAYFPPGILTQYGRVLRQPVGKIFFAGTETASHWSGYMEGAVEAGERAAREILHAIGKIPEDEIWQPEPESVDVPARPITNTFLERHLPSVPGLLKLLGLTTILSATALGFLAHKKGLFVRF

[3] = biological target: T3, Amine oxidase [flavin-containing] A (Rattus norvegicus, UniProt P21396); experiment: In vitro inhibitory concentration against Monoamine oxidase A of rat brain homogenates; value ranges from 0.5-1.4; format: tissue-based
T3 sequence (P21396 whole entry): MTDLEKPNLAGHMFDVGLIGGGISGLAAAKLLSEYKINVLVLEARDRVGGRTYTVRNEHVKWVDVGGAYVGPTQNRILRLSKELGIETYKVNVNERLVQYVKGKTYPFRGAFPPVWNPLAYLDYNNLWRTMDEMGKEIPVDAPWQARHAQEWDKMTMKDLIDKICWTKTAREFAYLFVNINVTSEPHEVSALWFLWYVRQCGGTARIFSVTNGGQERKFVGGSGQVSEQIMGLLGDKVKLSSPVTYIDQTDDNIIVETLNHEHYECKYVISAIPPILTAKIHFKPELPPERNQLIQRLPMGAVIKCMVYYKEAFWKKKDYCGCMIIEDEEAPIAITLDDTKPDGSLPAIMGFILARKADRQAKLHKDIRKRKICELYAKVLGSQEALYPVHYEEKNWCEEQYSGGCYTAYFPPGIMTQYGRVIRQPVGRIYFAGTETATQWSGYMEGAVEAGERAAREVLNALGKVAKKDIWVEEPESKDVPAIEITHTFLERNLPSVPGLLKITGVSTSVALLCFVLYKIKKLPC

Acetylcholinesterase [4] = biological target: T1, Acetylcholinesterase; experiment: In vitro inhibitory concentration against purified Acetylcholinesterase of human erythrocytes; value ranges from 0.16-0.18
Butyrylcholinesterase [5] = biological target: T4, Butyrylcholinesterase (Equus caballus, UniProt Q9N1N9); experiment: In vitro inhibitory concentration against Butyrylcholinesterase of horse serum; value ranges from 0.23-0.26
T4 sequence (Q9N1N9 whole entry): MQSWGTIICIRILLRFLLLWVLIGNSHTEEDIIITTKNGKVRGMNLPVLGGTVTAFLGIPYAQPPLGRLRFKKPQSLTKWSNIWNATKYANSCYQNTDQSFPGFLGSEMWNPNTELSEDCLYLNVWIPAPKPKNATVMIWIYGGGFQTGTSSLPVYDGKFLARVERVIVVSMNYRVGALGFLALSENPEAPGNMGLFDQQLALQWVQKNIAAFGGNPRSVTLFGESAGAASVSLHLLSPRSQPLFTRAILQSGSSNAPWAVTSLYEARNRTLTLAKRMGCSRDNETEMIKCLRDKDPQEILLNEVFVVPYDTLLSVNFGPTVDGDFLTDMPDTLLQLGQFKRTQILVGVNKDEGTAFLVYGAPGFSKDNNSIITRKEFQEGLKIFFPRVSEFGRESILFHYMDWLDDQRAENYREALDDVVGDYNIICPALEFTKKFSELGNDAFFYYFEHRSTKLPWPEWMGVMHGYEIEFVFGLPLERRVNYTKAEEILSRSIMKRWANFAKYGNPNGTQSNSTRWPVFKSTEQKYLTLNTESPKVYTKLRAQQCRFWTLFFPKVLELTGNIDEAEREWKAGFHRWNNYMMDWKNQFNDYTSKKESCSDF
In short: (§1)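 Ellman assay followed, with 200 µM butyrylthiocholine as substrate. Runs were in triplicate with four-point dose-response curves. IC50 and fiducial limits came from log concentration versus % inhibition.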

[6] = biological target: T2, Amine oxidase [flavin-containing] B; experiment: In vitro inhibitory concentration against Monoamine oxidase B of rat brain homogenates; format: tissue-based
[7] = biological target: T3, Amine oxidase [flavin-containing] A; experiment: In vitro inhibitory concentration against Monoamine oxidase A of rat brain homogenates; value ranges from 230-820; format: tissue-based
Butyrylcholinesterase [8] = biological target: T4, Butyrylcholinesterase; experiment: In vitro inhibitory concentration against Butyrylcholinesterase of horse serum; value ranges from 0.22-1.54; in short: as §1
[9] = biological target: T2, Amine oxidase [flavin-containing] B; set-up: species or system Brain
[10] = biological target: T3, Amine oxidase [flavin-containing] A; experiment: In vitro inhibitory concentration against Monoamine oxidase A of rat brain homogenates; value ranges from 1.7-3.9; format: tissue-based
Acetylcholinesterase [11] = biological target: T1, Acetylcholinesterase; experiment: In vitro inhibitory concentration against purified Acetylcholinesterase of human erythrocytes; value ranges from 2.0-15.2
Butyrylcholinesterase [12] = biological target: T4, Butyrylcholinesterase; experiment: In vitro inhibitory concentration against Butyrylcholinesterase of horse serum; value ranges from 4.8-73.9; in short: as §1
[13] = biological target: T3, Amine oxidase [flavin-containing] A; experiment: In vitro inhibitory concentration against Monoamine oxidase A of rat brain homogenates; format: tissue-based
Acetylcholinesterase [14] = biological target: T1, Acetylcholinesterase; experiment: In vitro inhibitory concentration against purified Acetylcholinesterase of human erythrocytes; value ranges from 2.2-6.4
[15] = biological target: T3, Amine oxidase [flavin-containing] A; experiment: In vitro inhibitory concentration against Monoamine oxidase A of rat brain homogenates; value ranges from 0.47; format: tissue-based
Acetylcholinesterase [16] = biological target: T1, Acetylcholinesterase; experiment: In vitro inhibitory concentration against purified Acetylcholinesterase of human erythrocytes; value ranges from 1.66-3.14
Acetylcholinesterase [17] = biological target: T1, Acetylcholinesterase; experiment: In vitro inhibitory concentration against purified Acetylcholinesterase of human erythrocytes; value ranges from 13.6-198
Butyrylcholinesterase [18] = biological target: T4, Butyrylcholinesterase; experiment: In vitro inhibitory concentration against Butyrylcholinesterase of horse serum; value ranges from 2.77-15.4; in short: as §1
Acetylcholinesterase [19] = biological target: T1, Acetylcholinesterase; experiment: In vitro inhibitory concentration against purified Acetylcholinesterase of human erythrocytes
[20] = biological target: T3, Amine oxidase [flavin-containing] A; experiment: In vitro inhibitory concentration against Monoamine oxidase A of rat brain homogenates; value ranges from 75-240; format: tissue-based
[21] = biological target: T2, Amine oxidase [flavin-containing] B; experiment: In vitro inhibitory concentration against Monoamine oxidase B of rat brain homogenates; value ranges from 77-123
Acetylcholinesterase [22] = biological target: T1, Acetylcholinesterase; experiment: In vitro inhibitory concentration against purified Acetylcholinesterase of human erythrocytes; value ranges from 8.6-49.9

T1 sequence (P22303 whole entry): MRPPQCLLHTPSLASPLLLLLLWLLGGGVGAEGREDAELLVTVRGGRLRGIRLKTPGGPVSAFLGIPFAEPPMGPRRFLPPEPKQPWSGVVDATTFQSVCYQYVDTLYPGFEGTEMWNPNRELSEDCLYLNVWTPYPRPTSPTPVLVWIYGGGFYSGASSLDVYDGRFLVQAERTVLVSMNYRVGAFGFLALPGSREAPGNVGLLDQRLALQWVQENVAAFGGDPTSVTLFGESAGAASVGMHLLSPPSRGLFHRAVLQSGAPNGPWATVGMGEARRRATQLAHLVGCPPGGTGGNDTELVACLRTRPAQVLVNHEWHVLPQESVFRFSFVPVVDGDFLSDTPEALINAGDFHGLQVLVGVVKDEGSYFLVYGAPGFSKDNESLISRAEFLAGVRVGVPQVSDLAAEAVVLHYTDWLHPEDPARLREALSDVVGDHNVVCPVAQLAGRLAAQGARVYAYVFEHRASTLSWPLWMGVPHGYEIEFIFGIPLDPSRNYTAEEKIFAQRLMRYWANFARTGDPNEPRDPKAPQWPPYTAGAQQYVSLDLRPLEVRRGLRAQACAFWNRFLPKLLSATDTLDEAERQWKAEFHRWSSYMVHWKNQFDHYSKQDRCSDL

**Q.** With `C#CCN(C)CCc1cccc(OC(=O)N(C)CC)c1` as the compound, how does the IC50 (Acetylcholinesterase [1]) read?
**A.** The IC50 was 16.6 µM.

**Q.** What about the IC50 [2] of the same compound?
**A.** The IC50 was 0.8 µM.

**Q.** What about the IC50 [3] of the same compound?
**A.** Its IC50 is 0.8 µM.

**Q.** How did the IC50 (Acetylcholinesterase [4]) turn out when `C#CC(C)NCCc1cccc(OC(=O)N(C)C)c1` (stereo not drawn) was run?
**A.** The IC50 was 0.17 µM.

**Q.** What about the IC50 (Butyrylcholinesterase [5]) of the same compound?
**A.** The IC50 was 0.24 µM.

**Q.** And the IC50 [6]?
**A.** The IC50 was over 1000 µM.

**Q.** What about the IC50 [7] of the same compound?
**A.** Its IC50 is 440 µM.

**Q.** What does the source list for `C#CCNCCc1cccc(OC(=O)N(C)CC)c1`?
**A.** IC50 (Butyrylcholinesterase [8]): 0.54 µM; IC50 [9]: 7.8 µM; IC50 [10]: 2.6 µM

**Q.** What does the source list for `C#CCN[C@H]1CCc2ccc(OC(=O)N(C)CCC)cc21`?
**A.** IC50 (Acetylcholinesterase [11]): 8.5 µM; IC50 (Butyrylcholinesterase [12]): 12.4 µM; IC50 [6]: > 1000 µM; IC50 [13]: > 1000 µM

**Q.** Which IC50 (Acetylcholinesterase [14]) does the source give for `C#CCN(C)[C@@H](C)Cc1cccc(OC(=O)N(C)CCCCCC)c1` here?
**A.** The IC50 was 3.4 µM.

**Q.** With `C#CCNC1CCc2ccc(O)cc21` (stereo not drawn) as the compound, how does the IC50 [15] read?
**A.** Its IC50 is 0.67 µM.

**Q.** How did the IC50 (Acetylcholinesterase [16]) turn out when `CN(C)C(=O)Oc1ccc2c(c1)C(N(C)C)CC2` (stereo not drawn) was run?
**A.** The IC50 was 2.15 µM.

**Q.** Which results are given for `C#CCNC1CCc2ccc(OC(=O)N(C)C3CCCCC3)cc21` (stereo not drawn)?
**A.** IC50 (Acetylcholinesterase [17]): 41.2 µM; IC50 (Butyrylcholinesterase [18]): 5.56 µM

**Q.** How did the IC50 (Acetylcholinesterase [19]) turn out when `C#CCNC1CCc2ccc(OC(=S)N(C)C)cc21` (stereo not drawn) was run?
**A.** The IC50 was over 500 µM.

**Q.** And the IC50 [20]?
**A.** The IC50 was 130 µM.

**Q.** And the IC50 [21]?
**A.** The IC50 was 98 µM.

**Q.** With `C#CCN(CC)C1CCc2ccc(OC(=O)N(C)C)cc21` (stereo not drawn) as the compound, how does the IC50 (Acetylcholinesterase [22]) read?
**A.** Its IC50 is 17.9 µM.
